Test results published in ChEMBL document CHEMBL2384997, “2-(1H-Pyrazol-4-yl)acetic acids as CRTh2 antagonists” (Bioorg Med Chem Lett, 2013).
Values after ≈ are worked out from the molar mass of the structure shown.

How the values were obtained:
[1] = target: T1, Prostaglandin D2 receptor 2 (Homo sapiens, UniProt Q9Y5Y4); assay: Antagonist activity at CRTh2 receptor (unknown origin) overexpressed in CHOK1 cell membranes assessed as inhibition of [35S]-GTPgammaS binding preincubated for 1 hr followed by 50 nM PGD2 and 0.1 nM [35S]-GTPgammaS addition measured after 2 hrs by liquid scintillation counting analysis; type: functional, CHO-K1
T1 sequence (Q9Y5Y4 whole entry): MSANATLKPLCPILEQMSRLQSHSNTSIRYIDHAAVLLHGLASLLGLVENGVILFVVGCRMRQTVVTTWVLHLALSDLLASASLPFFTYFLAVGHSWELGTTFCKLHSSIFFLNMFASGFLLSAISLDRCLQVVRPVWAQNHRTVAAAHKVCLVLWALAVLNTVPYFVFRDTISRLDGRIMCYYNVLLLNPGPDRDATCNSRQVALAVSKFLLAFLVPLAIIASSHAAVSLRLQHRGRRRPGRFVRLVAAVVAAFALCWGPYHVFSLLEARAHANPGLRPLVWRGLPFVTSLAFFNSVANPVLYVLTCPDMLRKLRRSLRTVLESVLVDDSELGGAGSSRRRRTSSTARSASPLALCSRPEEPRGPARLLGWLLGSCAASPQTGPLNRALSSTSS

[2] = target: T2, Thromboxane A2 receptor (Homo sapiens) (UniProt P21731); assay: Inhibition of thromboxane A2 receptor (unknown origin) at 10 uM relative to control
T2 sequence (whole entry): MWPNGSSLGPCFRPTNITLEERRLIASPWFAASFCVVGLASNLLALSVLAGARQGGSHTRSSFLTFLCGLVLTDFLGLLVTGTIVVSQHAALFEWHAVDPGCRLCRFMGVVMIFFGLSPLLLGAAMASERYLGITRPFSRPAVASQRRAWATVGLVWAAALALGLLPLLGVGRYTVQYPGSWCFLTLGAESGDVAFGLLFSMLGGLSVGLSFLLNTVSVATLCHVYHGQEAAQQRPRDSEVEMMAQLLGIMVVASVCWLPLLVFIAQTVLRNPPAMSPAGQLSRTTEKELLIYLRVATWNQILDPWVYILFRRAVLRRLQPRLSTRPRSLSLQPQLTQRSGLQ

[3] = target: T3, Prostaglandin D2 receptor (Homo sapiens) (UniProt Q13258); assay: Inhibition of DP1 receptor (unknown origin) at 10 uM relative to control
T3 sequence (whole entry): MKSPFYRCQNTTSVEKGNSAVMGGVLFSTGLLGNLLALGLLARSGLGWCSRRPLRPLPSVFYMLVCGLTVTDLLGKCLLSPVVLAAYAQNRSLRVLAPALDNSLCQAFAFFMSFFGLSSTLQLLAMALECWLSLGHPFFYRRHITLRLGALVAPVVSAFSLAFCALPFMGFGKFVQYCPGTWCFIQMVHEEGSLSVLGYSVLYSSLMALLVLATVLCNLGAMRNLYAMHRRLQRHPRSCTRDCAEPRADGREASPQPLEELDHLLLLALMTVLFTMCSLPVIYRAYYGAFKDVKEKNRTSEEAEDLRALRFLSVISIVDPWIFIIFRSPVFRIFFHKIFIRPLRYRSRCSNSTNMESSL

[4] = target: T4, Prostaglandin D2 receptor 2 (Homo sapiens) (UniProt Q9Y5Y4); settings: CHO-K1
T4 sequence (whole entry): T1 sequence (Q9Y5Y4 whole entry)

[5] = target: T1, Prostaglandin D2 receptor 2; assay: Antagonist activity at CRTh2 receptor overexpressed in CHOK1 cell membranes assessed as inhibition of [35S]-GTPgammaS binding in presence of 1% human serum albumin
[6] = Volume of distribution at steady state in rat at 0.5 mg/kg, iv; type: ADME, organism-based; set-up: dose 0.5 mg/kg, route intravenous; settings: in vivo, read-out: Vdss
[7] = Oral bioavailability in rat at 1 mg/kg; type: ADME, organism-based; settings: in vivo
[8] = Half life in rat at 0.5 mg/kg, iv; type: ADME, organism-based; set-up: dose 0.5 mg/kg, route intravenous; settings: in vivo
[9] = Clearance in rat at 0.5 mg/kg, iv; type: ADME, organism-based; set-up: dose 0.5 mg/kg, route intravenous; settings: in vivo
[10] = Lipophilicity , log D of the compound at pH 7.4 by shake-flask method; type: physicochemical; settings: buffer
In short: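 logD at pH 7.4 by shake-flask.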

[11] = AUC ( 0 to 24 hrs) in rat at 0.5 mg/kg, iv; type: ADME, organism-based; set-up: time < 24 hr, dose 0.5 mg/kg, route intravenous; settings: plasma
[12] = Solubility of the compound at pH 1; type: physicochemical; settings: buffer
[13] = Solubility of the compound at pH 7.4; type: physicochemical; settings: buffer
[14] = Dissociation constant, pKa of the compound by potentiometric method; type: physicochemical
In short: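 pKa determined potentiometrically.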

[15] = Apparent permeability from apical to basolateral side in human Caco2 cells; type: ADME, cell-based; settings: Caco-2
[16] = Apparent permeability from basolateral to apical side in human Caco2 cells; type: ADME, cell-based; settings: Caco-2
[17] = target: T4, Prostaglandin D2 receptor 2 (Homo sapiens); assay: Ratio of IC50 for CRTh2 receptor in human whole blood assessed as inhibition of PGD2-induced eosinophil shape change to IC50 for CRTh2 receptor (unknown origin) overexpressed in CHOK1 cells assessed as inhibition of [35S]-GTPgammaS binding; type: functional, cell-based; settings: CHO-K1
[18] = Oral bioavailability in rat at 10 mg/kg; type: ADME, organism-based; settings: in vivo
[19] = Volume of distribution at steady state in rat at 1 mg/kg, iv; type: ADME, organism-based; set-up: dose 1 mg/kg, route intravenous; settings: in vivo, read-out: Vdss
[20] = Clearance in rat at 1 mg/kg, iv; type: ADME, organism-based; set-up: dose 1 mg/kg, route intravenous; settings: in vivo
[21] = Terminal half life in rat at 1 mg/kg, iv; type: ADME, organism-based; set-up: dose 1 mg/kg, route intravenous; settings: in vivo, read-out: beta t1/2 (converted)
[22] = AUC ( 0 to 24 hrs) in rat at 1 mg/kg, iv; type: ADME, organism-based; set-up: time < 24 hr, dose 1 mg/kg, route intravenous; settings: plasma
[23] = Plasma protein binding in human by rapid equilibrium dialysis method; type: ADME, cell-free; settings: read-out: PPB
In short: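 Protein binding by equilibrium dialysis; human plasma diluted to 10%.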

[24] = Plasma protein binding in rat by rapid equilibrium dialysis method; type: ADME, cell-free; settings: read-out: PPB (converted)

Compound Cc1c(CC(=O)O)c(-c2ccccc2)nn1C(c1ccc(F)cc1)c1ccc(F)cc1 has an IC50 ([1]; read-out: IC50) of 1100 nM.

In the case of COc1c(CC(=O)O)c(C)nn1-c1cccc(NC(=O)[C@H]2C[C@@H]2c2ccccc2)c1, the IC50 ([1]; read-out: IC50) is reported as 1600 nM.

For Cc1c(CC(=O)O)c(-c2ccncc2)nn1C(c1ccc(F)cc1)c1ccc(F)cc1, the inhibition [2] was under 40%, the inhibition [3] was under 40% and the IC50 ([1]; read-out: IC50) was 46 nM. It also gave a T1/2 [4] of 30 min.

Compound Cc1c(CC(=O)O)c(-c2ccccc2)nn1Cc1ccccc1-c1ccccc1 has an IC50 ([1]; read-out: IC50) of 5000 nM.

For Cc1c(CC(=O)O)c(-c2ccccc2)nn1Cc1ccc(S(C)(=O)=O)cc1, the IC50 ([1]; cho-k1) was “Not Active”.

For Cc1c(CC(=O)O)c(-c2ccnc(F)c2)nn1C(c1ccc(F)cc1)c1ccc(F)cc1, the IC50 ([1]; read-out: IC50) was 310 nM.

Work on Cc1c(CC(=O)O)c(-c2ccccc2)nn1Cc1ccccc1C(=O)c1ccccc1 yielded an IC50 ([1]; read-out: IC50) of 1400 nM.

With Cc1c(CC(=O)O)c(-c2ccccc2)nn1Cc1ccccc1Cc1ccccc1 the inhibition [2] was under 40%, the inhibition [3] was under 40% and the IC50 ([1]; read-out: IC50) was 100 nM.

For Cc1c(CC(=O)O)c(-c2ccccc2)nn1C(c1ccc(F)cc1)c1ccc(S(C)(=O)=O)cc1 (stereo not drawn), the IC50 ([1]; read-out: IC50) was 5000 nM.

For Cc1c(CC(=O)O)c(-c2ccccc2)nn1CC1CCCN1S(=O)(=O)c1ccccc1 (stereo not drawn), the IC50 ([1]; cho-k1) was “Not Active”.

With Cc1c(CC(=O)O)c(-c2ccccc2)nn1Cc1ccccc1S(=O)(=O)N1CCOCC1 the inhibition [2] was under 40%, the inhibition [3] was under 40% and the IC50 ([1]; read-out: IC50) was 89 nM.

Cc1c(CC(=O)O)c(-c2ccccc2)nn1S(=O)(=O)c1ccc(Cl)c(Cl)c1 gave an IC50 ([1]; read-out: IC50) of 1600 nM.

With Cc1c(CC(=O)O)c(-c2ccncc2)nn1Cc1ccccc1S(=O)(=O)c1ccccc1 the IC50 ([1]; read-out: IC50) was 4 nM and the IC50 [5] was 66 nM.

Compound Cc1c(CC(=O)O)c(-c2ccccc2)nn1Cc1ccccc1Oc1ccccc1 has an inhibition [2] of under 40%, an inhibition [3] of under 40% and an IC50 ([1]; read-out: IC50) of 2000 nM.

Compound Cc1c(CC(=O)O)c(=O)[nH]n1Cc1ccccc1S(=O)(=O)c1ccccc1 has an inhibition [2] of under 40% and an inhibition [3] of under 40%.

Cc1c(CC(=O)O)c(-c2ccccc2)nn1Cc1ccccc1S(=O)(=O)N(C)C showed an IC50 ([1]; read-out: IC50) of 850 nM.

Work on Cc1c(CC(=O)O)c(-c2ccccc2)nn1-c1ccnc2ccccc12 yielded an IC50 ([1]; read-out: IC50) of 5000 nM.

For Cc1c(Cc2ccccc2S(=O)(=O)c2ccccc2)c2cc(F)ccc2n1CC(=O)O, the IC50 ([1]; read-out: IC50) was 16 nM.

For Cc1c(CC(=O)O)c(-c2ccc(O)nc2)nn1C(c1ccc(F)cc1)c1ccc(F)cc1, the IC50 ([1]; cho-k1) was “Not Active”.

With Cc1c(CC(=O)O)c(-c2ccncc2)nn1Cc1ccc(F)cc1 the IC50 ([1]; read-out: IC50) was 1900 nM.

Work on COc1ccc(S(=O)(=O)c2ccc(F)cc2)c(Cn2nc(-c3ccccc3)c(CC(=O)O)c2C)c1 yielded an IC50 ([1]; read-out: IC50) of 36 nM.

Work on Cc1nn(Cc2ccc3ccccc3n2)c(C)c1CC(=O)O yielded an IC50 ([1]; read-out: IC50) of over 5000 nM.

Cc1nn(Cc2ccc(S(C)(=O)=O)cc2)c(C)c1CC(=O)O gave an IC50 ([1]; read-out: IC50) of 5000 nM.

For Cc1c(CC(=O)O)c(-c2ccccc2)nn1Cc1ccc(F)cc1S(=O)(=O)N1CCNCC1, the IC50 ([1]; read-out: IC50) was 5000 nM.

Compound Cc1c(CC(=O)O)c(-c2ccccc2)nn1Cc1ccccc1CS(=O)(=O)c1ccccc1 has an IC50 ([1]; read-out: IC50) of 490 nM.

O=C(O)Cc1cn(C(c2ccc(F)cc2)c2ccc(F)cc2)nc1-c1ccncc1 showed an IC50 ([1]; read-out: IC50) of 290 nM.

For Cc1c(CC(=O)O)c(-c2ccccc2)nn1Cc1ccc2ccccc2n1, the IC50 ([1]; read-out: IC50) was 870 nM.

Compound Cc1nn(-c2cccc(NC(=O)[C@H]3C[C@@H]3c3ccccc3)c2)c(C)c1CC(=O)O has a Vd [6] of 0.14 L/kg, a bioavailability [7] of 12% and a half-life [8] of 78 min. The clearance [9] was 2.5 mL/min/kg, the logD [10] was 0.9 and the AUC(0-t) at 24 h [11] was 3360 ng·h/mL. For the same compound, the solubility [12] was 500 µg/mL (≈ 1280 µM), the solubility [13] was 800 µg/mL (≈ 2050 µM) and the pKa [14] was 4.2. For the same compound, the Papp A→B [15] was 3 ×10⁻⁶ cm/s, the Papp B→A [16] was 6 ×10⁻⁶ cm/s and the Ratio IC50 [17] was 10. For the same compound, the IC50 ([1]; read-out: IC50) was 230 nM.

Cc1c(CC(=O)O)c(-c2ccccc2)nn1C(C)c1ccccc1S(=O)(=O)c1ccccc1 (stereo not drawn) showed an IC50 ([1]; read-out: IC50) of 2900 nM.

Cc1c(CC(=O)O)c(-c2ccccc2)nn1Cc1ccccc1S(=O)(=O)c1ccccc1 showed an inhibition [2] of under 40%, an inhibition [3] of under 40% and a bioavailability [18] of 73%. The Vd [19] was 1.6 L/kg, the clearance [20] was 8.5 mL/min/kg and the half-life [21] was 288 min. It also gave an AUC(0-t) at 24 h [22] of 1960 ng·h/mL, a fraction unbound [23] of under 0.001 and a fraction unbound [24] of 0.012. The logD [10] was 0.7, the solubility [12] was 3 µg/mL (≈ 6.72 µM) and the solubility [13] was 950 µg/mL (≈ 2130 µM). It also gave a pKa [14] of 4.2, a Papp A→B [15] of 13 ×10⁻⁶ cm/s and a Papp B→A [16] of 17 ×10⁻⁶ cm/s. The IC50 ([1]; read-out: IC50) was 7 nM and the T1/2 [4] was 12 min.

Cc1nn(Cc2ccccc2S(=O)(=O)c2ccccc2)c(C)c1CC(=O)O showed an inhibition [2] of under 40%, an inhibition [3] of under 40% and an IC50 ([1]; read-out: IC50) of 81 nM. For the same compound, the T1/2 [4] was 2 min.
